The values below come from PubChem BioAssay AID540246 (Broad Institute, 2011).

Active and inactive are the calls of the source.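 Rule for the calls: active = IC50 no more than ten times the top valid dose, with luminescence dropping as cells die; inconclusive = flat curve losing 30 to 70% of signal, or poor fit; inactive = the rest, including signal rises.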 Some results are limits rather than exact numbers.

Experiment [1] has as its system ldlA[mSR-BI] CHO cells viability, CellTiter-Glo ATP, 3 h. Nature of the experiment: cytotoxicity in ldlA[mSR-BI] cells, dose response, cytotoxicity control for SR-BI HDL uptake inhibitor project, cell-based, CellTiter-Glo, 3 h, dry powder (AID 540246). The gist of the method:
(§1)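 Material: ldlA[mSR-BI] cells, viability (cytotoxicity counter-screen); Schedule: 3 h compound treatment, 37 °C; Doses: 8-point compound dose series; Medium: Ham's F12 growth medium containing 10% FCS; Detection: cell Titer Glo ATP luminescence; Evaluation: IC50 for loss of cell viability fitted from dose series.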
For orientation: In ATP-based viability assays light output follows the ATP content of the culture.

Experiment in experiment [2]: as above
The settings on record: ldlA[mSR-BI] CHO cells viability, CellTiter-Glo ATP, 3 h. The gist of the method: as §1

For `CCOC(=O)Nc1cccc(NC(=O)c2cc(OC)cc(OC)c2)c1`, the IC50 in experiment [1] was > 35 µM (inactive).

On to `O=C(Nc1cc(Cl)ccc1Cl)c1cc(Cl)ccc1NS(=O)(=O)c1ccc(Cl)c([N+](=O)[O-])c1`, for which the IC50 in experiment [1] is > 35 µM (inactive). Still for that read-out and setting: the result for `C[C@H]1CN([C@@H](C)CO)C(=O)c2cccc(NC(=O)Nc3ccc(F)cc3)c2O[C@@H]1CN(C)Cc1ccc(Cl)c(Cl)c1` reads 48.1 µM. Consider `O=C(Nc1ccc(-c2nc3ccc(NC(=O)c4ccccc4)cc3[nH]2)cc1)c1ccccc1`, for which the IC50 in experiment [1] is 37.8 µM. Still for that read-out and setting: the result for `C[C@H]1CN([C@@H](C)CO)C(=O)c2cccc(NC(=O)Nc3ccccc3)c2O[C@@H]1CN(C)Cc1ccc(Cl)c(Cl)c1` reads 66.5 µM; that for `Cc1cc(C(=O)C(C)OC(=O)C2=NNC(=O)CC2)c(C)n1-c1ccc(OC(F)F)cc1` (configuration not stated), > 35 µM (inactive); that for `CCOc1ccccc1/C=C/c1onc(C)c1S(=O)(=O)N1CCC(C(=O)NC(C)(C)C)CC1`, > 35 µM (inactive). As to `C[C@H](CO)N1C[C@H](C)[C@H](CN(C)S(=O)(=O)c2ccc(F)cc2)Oc2ccc(NC(=O)Cc3cn(C)c4ccccc34)cc2C1=O`, the activity change, negative = cytotoxicity in experiment [2] (at 35 µM (top of the series)) was -7.27% (inactive). Turning to `C[C@H]1CN([C@@H](C)CO)C(=O)c2cc(NC(=O)Cc3cn(C)c4ccccc34)ccc2O[C@H]1CN(C)S(=O)(=O)c1ccc(F)cc1`, in experiment [2] (at 30 µM (top of the series)), the activity change, negative = cytotoxicity was -3.79% (inactive). Consider `CC(C)OCCCNC(=O)c1ccc(C2SCC(=O)N2Cc2ccco2)cc1` (configuration not stated), for which, in experiment [2] (at 35 µM (top of the series)), the activity change, negative = cytotoxicity was 0.099% (inactive). The same measure, in the same setting: the result for `C[C@@H]1CN([C@@H](C)CO)C(=O)c2cc(NC(=O)Cc3cn(C)c4ccccc34)ccc2O[C@@H]1CN(C)S(=O)(=O)c1ccc(F)cc1` reads 6.07% (inactive); that for `O=C(Nc1ccc(-c2nc3cc(NC(=O)c4ccccc4Cl)ccc3o2)cc1)c1ccccc1Cl`, 15.2% (inactive). Consider `COc1ccc(-c2nnn(CC(=O)N(C3CCCCC3)C(C)C(=O)NC3CCCC3)n2)cc1OC` (configuration not stated), for which, in experiment [1], the IC50 is > 35 µM (inactive). Consider `C[C@H](CO)N1C[C@H](C)[C@H](CN(C)S(=O)(=O)c2ccc(F)cc2)Oc2ccc(NC(=O)Cc3ccccc3)cc2C1=O`, for which the activity change, negative = cytotoxicity in experiment [2] (at 35 µM (top of the series)) is 2.52% (inactive).

For `Cc1cc(C)n(CC(=O)NC2CCCc3c2cnn3-c2ccc(C)c(C)c2)n1` (configuration not stated), the activity change, negative = cytotoxicity in experiment [2] (at 35 µM (top of the series)) was 0.308% (inactive).

With `COC(=O)c1cn(C(=O)c2cccc3ccccc23)c2ccccc12`, the activity change, negative = cytotoxicity in experiment [2] (at 35 µM (top of the series)) is -9.72% (inactive). Regarding `Cc1ccc2oc(-c3cccc(NC(=O)c4cc(-n5cnnc5)ccc4Cl)c3)nc2c1`, in experiment [1], the half-inhibitory concentration (IC50) is 31.7 µM.

By IC50 is commonly meant the midpoint of a concentration-inhibition curve.
